Experimental data from different studies.
Compare with care: the assays were run in different laboratories.
Target: Tyrosine-protein kinase CSK (CSK, Homo sapiens, UniProt P41240)

O=C(Nc1cnn(-c2csc(C(=O)NC3COC3)c2)c1)Nc1c(F)cccc1Cl  remaining activity (enzyme activity, inhibitor; 5 µM): 97.5%
O=C(CSc1nc2nccnc2c(=O)n1CCc1ccccc1)Nc1nccs1  inhibition (enzyme activity, inhibitor; 10 µM): 6%
CNC(=O)c1ccc(Nc2ncc(C(F)(F)F)c(NCc3nccnc3N(C)S(C)(=O)=O)n2)cc1  remaining binding (cell-free assay, competition with immobilised ligand; 0.1 µM): 100%
O=C1Nc2ccc(Cl)cc2C1=Cc1cc(Cl)c(O)c(Cl)c1  remaining activity (enzyme activity, inhibitor; 0.5 µM): 85%
CCN(CC)CCNC(=O)c1c(C)[nH]c(/C=C2\C(=O)Nc3ccc(F)cc32)c1C  inhibition (enzyme activity, inhibitor; 0.3 µM): -8%
Oc1ccc(-c2nc(-c3ccncc3)c(-c3ccc(F)cc3)[nH]2)cc1  remaining activity (enzyme activity, inhibitor; 0.5 µM): 93.7%
CC(C)(C)C(=O)c1sc(NC2CCCCC2)nc1N  remaining activity (enzyme activity, inhibitor; 10 µM): 98%
CO[C@@H](C)c1c(Nc2ccc([C@H](N(C)C(=O)C3CCS(=O)(=O)CC3)C(F)(F)F)cc2)cnc2cc(Cl)nn12  remaining binding (cell-free assay, competition with immobilised ligand; 1 µM): 100%
COc1cc2ncnc(Nc3ccc(Oc4ccccc4)c(C)c3C)c2cc1OC  inhibition (enzyme activity, inhibitor; 1 µM): 49%
CC(=O)N1CCC(c2ccc(C(=O)NC(=N)N)cc2C(F)(F)F)CC1  remaining binding (cell-free assay, competition with immobilised ligand; 1 µM): 100%
O=C1c2ccccc2-c2n[nH]c3cccc1c23  activity vs control (enzyme activity, inhibitor; 0.5 µM): 95.6%
COc1cc(Cl)c(C(=O)N[C@@H](CN[C@H]2CC[C@@H](N)CC2)Cc2ccc(C#N)cc2)cc1-c1ccc(CN[C@H](C)c2ccc(C)cc2)o1  remaining activity (enzyme activity, inhibitor; 1 µM): 99%
CN1CC(Oc2cnc(C#N)cc2-c2ccn3nc(NC(=O)C4CC4)cc3c2)C1  inhibition (enzyme activity, inhibitor; 1 µM): -11%
CC(C)(C)c1nc2c(s1)c1nc(N)ncc1c1ccc(NS(=O)(=O)c3c(F)cccc3F)c(F)c12  remaining activity (enzyme activity, inhibitor, radiometric; 1 µM): 87%
CNc1cc(Oc2cc(C(=O)Nc3cc(N4CCN(C)CC4)cc(C(F)(F)F)c3)ccc2C)ncn1  inhibition (target engagement in cells, inhibitor, chemoproteomics; Huh-7; 1 µM): -15%
Cn1cc(Cl)c2c(Oc3c(F)cc(Nc4cc(Cl)nc(N)n4)cc3F)ccnc21  remaining binding (cell-free assay, competition with immobilised ligand; 0.1 µM): 100%
Nc1nc(NC2CCCCC2)sc1C(=O)c1ccccc1  remaining activity (enzyme activity, inhibitor; 10 µM): 95%
CN(C)C(=O)Cn1cc(-c2nc([C@@](C)(c3ccc(-c4cnc(N)nc4)cc3)C3CC3)no2)cn1  remaining binding (cell-free assay, competition with immobilised ligand; 1 µM): 100%
c1nc2c(Nc3ccc4c(c3)OCCO4)nc(Nc3ccc4c(c3)OCCO4)nc2[nH]1  activity vs control (enzyme activity, inhibitor; 10 µM): 18%
O=C1NC(=O)c2cc(Nc3ccc(F)cc3)c(Nc3ccc(F)cc3)cc21  remaining activity (enzyme activity, inhibitor; 0.5 µM): 92%
O=C(Nc1cnn(-c2csc(C(=O)NC3COC3)c2)c1)Nc1ccccc1Cl  remaining activity (enzyme activity, inhibitor; 5 µM): 99.2%
Oc1cccc(-c2nc(N3CCOCC3)c3oc4ncccc4c3n2)c1  remaining activity (enzyme activity, inhibitor; 10 µM): 101%
Cc1cc(NC(=O)c2cccc3cc(-c4cccc5[nH]nc(N)c45)ccc23)ccc1F  activity vs control (enzyme activity, inhibitor; 0.1 µM): 97%
Cc1nc(N2CC[C@@H](O)C2)ncc1-c1cc(C(F)(F)F)cc2[nH]ncc12  remaining binding (cell-free assay, competition with immobilised ligand; 1 µM): 100%
Cc1ccc(Nc2nccc(N(C)c3ccc4c(C)n(C)nc4c3)n2)cc1S(N)(=O)=O  inhibition (enzyme activity, inhibitor; 0.3 µM): -6%
FC(F)(F)Oc1cccc(-c2cnc3ccc(-c4ccncc4)nn23)c1  activity vs control (enzyme activity, inhibitor, radiometric; 5 µM): 100%
CC/C(=N\NC(=O)NCc1cccc(O)c1)c1ccc(O)c(C)c1O  inhibition (enzyme activity, inhibitor; 0.1 µM): -4.9%
COc1cc(-c2cn(C3CCc4ccccc4N(CC(F)(F)F)C3=O)nn2)ccc1-n1ccc(C)n1 (centres unmarked)  remaining binding (cell-free assay, competition with immobilised ligand; 1 µM): 100%
CNC(=O)c1cc(Oc2ccc(NC(=O)Nc3ccc(Cl)c(C(F)(F)F)c3)cc2)ccn1  inhibition (enzyme activity, inhibitor; 0.3 µM): -7%
Cn1nc(C(F)(F)F)cc1-c1cnc(N2CCc3cc(S(=O)(=O)Nc4c(F)cc(Cl)cc4F)cc(N4CCCC4=O)c32)nc1  remaining binding (cell-free assay, competition with immobilised ligand; 1 µM): 93%
Cc1ccc(C(=O)NCc2ccsc2)cc1C#Cc1cn(C(C)C)c2ncnc(N)c12  activity vs control (enzyme activity, inhibitor; 1 µM): 26%
COc1cc(Nc2cnc(C#N)c(O[C@H](C)CN(C)C)n2)ncc1-c1cnn(C)c1  remaining activity (enzyme activity, inhibitor, radiometric; 10 µM): 94%
